In ChEMBL document CHEMBL1143299, “Synthesis and biological activity of novel shikonin analogues” (Bioorg Med Chem Lett, 2009):
Active and inactive are the calls of the source. The calls are words filed in the database; no cut-off is given here.

Experiments:
Assay type in all cases: functional, cell-based
HeLa = experiment: Cytotoxicity agaisnt human HeLa cells by SRB assay
Summary of the method: (§1)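 IC50 from three independent experiments; growth inhibition read by SRB (adherent lines) or MTT (HL60, K562).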

HL-60 = experiment: Cytotoxicity against human HL60 cells by MTT assay; summary of the method: as §1
KB = experiment: Cytotoxicity agaisnt vincristine-resistant human KB cells by SRB assay; summary of the method: as §1
MDA-MB-231 [1] = experiment: Cytotoxicity agaisnt human MDA-MB-231 cells by SRB assay; summary of the method: as §1
HCT-116 = experiment: Cytotoxicity agaisnt human HCT116 cells by SRB assay; summary of the method: as §1
A549 = experiment: Cytotoxicity agaisnt human A549 cells by SRB assay; summary of the method: as §1
[2] = Cytotoxicity agaisnt human Rh30 cells by SRB assay; conditions: SJRH30; summary of the method: as §1
[3] = Cytotoxicity agaisnt human KB-3-1 cells by SRB assay; summary of the method: as §1
HT-29 = experiment: Cytotoxicity agaisnt human HT29 cells by SRB assay; summary of the method: as §1
K562 = experiment: Cytotoxicity agaisnt human K562 cells by MTT assay; summary of the method: as §1
MDA-MB-231 [4] = experiment: Reduction of hypoxia-induced HIF1alpha accumulation in human MDA-MB-231 cells at 10 uM by Western blotting analysis
Summary of the method: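 MDA-MB-231 cells (5 × 10⁵) treated at 10 µM, held in hypoxia (1% O₂) for 10 h, then lysed in 1× SDS loading buffer (pH 6.8 Tris–HCl, DTT, SDS) and boiled. Equal lysate amounts run on 10% SDS–PAGE, transferred to nitrocellulose, probed for HIF-1α and β-actin with HRP secondary antibodies, detected by ECL. Representative of three independent experiments.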

| SMILES | IC50 (HeLa) [µM] | IC50 (HL-60) [µM] | also measured |
| --- | --- | --- | --- |
| COc1cc([C@@H]2c3cc4c(cc3[C@@H](O)[C@H]3COC(=O)[C@H]23)OCO4)cc(OC)c1O [4'-DEMETHYLEPIPODOPHYLLOTOXIN] | 0.98 | 0.82 | – |
| CC(C)C(NS(=O)(=O)c1ccc(Br)cc1)C1=CC(=O)c2c(O)ccc(O)c2C1=O (centres undefined) | 7.65 | – | – |
| CC(NS(=O)(=O)c1ccc(Cl)cc1)C1=CC(=O)c2c(O)ccc(O)c2C1=O (centres undefined) | 0.81 | 0.25 | IC50 (KB): 12.4 µM; IC50 (MDA-MB-231 [1]): 4.5 µM; IC50 (HCT-116): 3.2 µM; IC50 (A549): 8.3 µM; IC50 [2]: 1.9 µM; IC50 [3]: 6.9 µM; IC50 (HT-29): 1.3 µM; IC50 (K562): 19.9 µM; Activity (MDA-MB-231 [4]): Active |
| CC(=O)c1ccc(S(=O)(=O)NC(C2=CC(=O)c3c(O)ccc(O)c3C2=O)C(C)C)cc1 (centres undefined) | 3.82 | 0.11 | – |
| COc1ccc(S(=O)(=O)NC(C)C2=CC(=O)c3c(O)ccc(O)c3C2=O)c(OC)c1 (centres undefined) | 19.5 | 0.5 | – |
| Cc1ccc(S(=O)(=O)NC(C)C2=CC(=O)c3c(O)ccc(O)c3C2=O)cc1 (centres undefined) | 5.34 | 0.03 | – |
| Cc1ccc(S(=O)(=O)NC(C2=CC(=O)c3c(O)ccc(O)c3C2=O)C(C)C)cc1 (centres undefined) | 4.85 | – | – |
| COc1ccc(S(=O)(=O)NC(C)C2=CC(=O)c3c(O)ccc(O)c3C2=O)cc1 (centres undefined) | 3.76 | 0.02 | – |
| CC(C)C(NS(=O)(=O)c1cccc(Br)c1)C1=CC(=O)c2c(O)ccc(O)c2C1=O (centres undefined) | 0.86 | 0.79 | – |
| Cc1ccccc1S(=O)(=O)NC(C1=CC(=O)c2c(O)ccc(O)c2C1=O)C(C)C (centres undefined) | 0.79 | 0.19 | – |
| COc1ccc(S(=O)(=O)NC(C2=CC(=O)c3c(O)ccc(O)c3C2=O)C(C)C)c(OC)c1 (centres undefined) | 2.75 | 0.4 | – |
| Cc1ccccc1S(=O)(=O)NC(C)C1=CC(=O)c2c(O)ccc(O)c2C1=O (centres undefined) | 4.49 | 0.07 | Activity (MDA-MB-231 [4]): Active |
| CC(=O)c1ccc(S(=O)(=O)NC(C)C2=CC(=O)c3c(O)ccc(O)c3C2=O)cc1 (centres undefined) | 5.76 | 0.26 | – |
| COc1ccc(S(=O)(=O)NC(C2=CC(=O)c3c(O)ccc(O)c3C2=O)C(C)C)cc1 (centres undefined) | 8.95 | – | – |
| CC(NS(=O)(=O)c1ccc(F)cc1)C1=CC(=O)c2c(O)ccc(O)c2C1=O (centres undefined) | 6.41 | 0.09 | – |
| CC(NS(=O)(=O)c1ccccc1Br)C1=CC(=O)c2c(O)ccc(O)c2C1=O (centres undefined) | 6.2 | 0.12 | Activity (MDA-MB-231 [4]): Active |
| CC(C)=CC[C@@H](O)C1=CC(=O)c2c(O)ccc(O)c2C1=O [SHIKONIN] | 13.4 | 0.44 | Activity (MDA-MB-231 [4]): Active |
| CC(C)C(NS(=O)(=O)c1ccccc1Br)C1=CC(=O)c2c(O)ccc(O)c2C1=O (centres undefined) | 8.31 | 0.34 | – |
| CC(C)C(NS(=O)(=O)c1ccc(F)cc1)C1=CC(=O)c2c(O)ccc(O)c2C1=O (centres undefined) | 6.65 | – | – |
| CC(NS(=O)(=O)c1ccc(Br)cc1)C1=CC(=O)c2c(O)ccc(O)c2C1=O (centres undefined) | 5.21 | 0.1 | – |
| CCOC(=O)c1ccc(S(=O)(=O)NC(C2=CC(=O)c3c(O)ccc(O)c3C2=O)C(C)C)cc1 (centres undefined) | 0.85 | 0.15 | IC50 (KB): 13.2 µM; IC50 (MDA-MB-231 [1]): 4.7 µM; IC50 (HCT-116): 3.8 µM; IC50 (A549): 11.4 µM; IC50 [2]: 2.6 µM; IC50 [3]: 11.8 µM; IC50 (HT-29): 2.8 µM; IC50 (K562): 18.2 µM |
| CCOC(=O)c1ccc(S(=O)(=O)NC(C)C2=CC(=O)c3c(O)ccc(O)c3C2=O)cc1 (centres undefined) | 2.26 | 0.12 | – |
| CC(C)C(NS(=O)(=O)c1ccc(Cl)cc1)C1=CC(=O)c2c(O)ccc(O)c2C1=O (centres undefined) | 8.65 | – | – |
| CC(NS(=O)(=O)c1cccc(Br)c1)C1=CC(=O)c2c(O)ccc(O)c2C1=O (centres undefined) | 6.35 | 0.16 | Activity (MDA-MB-231 [4]): Active |
